# Screening data from PubChem BioAssay.
# pPAFAH FP inh: pPAFAH enzyme inhibitors, primary screen, biochemical, fluorescence polarization, human | Platelet-activating factor acetylhydrolase (Homo sapiens), Q13093 | recombinant pPAFAH, FP-rhodamine probe fluorescence polarization | inhibition, % at 3.39 µM | hit rate 1.5% among 330,000 | AID 463082, 2010;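 active = inhibition above the mean inhibition across the screen plus 3 SD, cut at about 25% in these data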;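 note: inhibitors block binding of the rhodamine activity-based probe so polarization drops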
# PREPL inhibitor: PREPL enzyme inhibitors, primary screen, biochemical, fluorescence polarization | inhibition, % at 5.96 µM | hit rate 0.68% among 320,000 | recombinant PREPL, fluorescence polarization activity-based probe | Prolyl endopeptidase-like (Homo sapiens), Q4J6C6; in the data active = inhibition above about 43%
# Target sequence (Q4J6C6 whole entry, looked up): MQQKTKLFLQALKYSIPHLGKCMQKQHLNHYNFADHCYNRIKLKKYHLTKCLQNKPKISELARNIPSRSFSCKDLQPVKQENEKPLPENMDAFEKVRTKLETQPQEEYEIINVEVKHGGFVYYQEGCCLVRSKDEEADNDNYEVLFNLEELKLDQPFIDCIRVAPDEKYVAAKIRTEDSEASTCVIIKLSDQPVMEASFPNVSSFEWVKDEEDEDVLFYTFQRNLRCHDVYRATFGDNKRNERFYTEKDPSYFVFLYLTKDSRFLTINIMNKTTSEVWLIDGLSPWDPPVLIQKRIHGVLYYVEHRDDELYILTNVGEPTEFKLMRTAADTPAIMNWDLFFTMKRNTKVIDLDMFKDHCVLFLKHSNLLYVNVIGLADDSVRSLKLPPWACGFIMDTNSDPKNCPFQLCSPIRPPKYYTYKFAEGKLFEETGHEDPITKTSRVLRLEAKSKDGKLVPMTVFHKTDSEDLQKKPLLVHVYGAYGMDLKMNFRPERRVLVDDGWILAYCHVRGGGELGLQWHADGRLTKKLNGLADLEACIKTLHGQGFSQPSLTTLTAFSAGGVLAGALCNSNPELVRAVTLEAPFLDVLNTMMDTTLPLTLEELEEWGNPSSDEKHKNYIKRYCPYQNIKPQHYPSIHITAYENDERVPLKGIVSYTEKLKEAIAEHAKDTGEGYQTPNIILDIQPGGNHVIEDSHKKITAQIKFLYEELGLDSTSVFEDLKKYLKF
# PAFAH2 inh: PAFAH2 enzyme inhibitors, primary screen, biochemical, fluorescence polarization, human | Platelet-activating factor acetylhydrolase 2, cytoplasmic (Homo sapiens), Q99487 | recombinant PAFAH2, FP-rhodamine activity probe | inhibition, % at 3.39 µM | hit rate 0.99% among 340,000 | AID 492956, 2010;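 active = inhibition above the mean over all tested compounds plus 3 SD, cut at about 30% in these data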;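 note: inhibitors block probe labeling of enzyme so polarization drops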
# PAFAH1B2 FP inh: PAFAH1B2 enzyme inhibitors, primary screen, biochemical, fluorescence polarization, human; inhibition, % at 3.39 µM; recombinant PAFAH1B2, FP-rhodamine activity probe; hit rate 1.2% among 340,000; AID 492953, 2010;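 active = inhibition above the mean of all tested compounds plus 3 SD, cut at about 24% in these data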
# PAFAH1B3 inh: PAFAH1B3 enzyme inhibitors, primary screen, biochemical, fluorescence polarization, human. Platelet-activating factor acetylhydrolase IB subunit alpha1 (Homo sapiens), Q15102. recombinant PAFAH1B3, FP-rhodamine probe. inhibition, % at 3.39 µM. hit rate 0.28% among 340,000. AID 492972, 2010;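 active = inhibition above the screen-wide average of all tested compounds plus 3 SD, cut at about 25% in these data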
# Apaf1 inhib: inhibitors of human Apaf-1 apoptosome, primary screen, biochemical, DEVD-Rh110 fluorescence, uHTS | inhibition, % at 20 µM | reconstituted apoptosome caspase-3 activity | hit rate 0.71% among 330,000 | Apoptotic protease-activating factor 1 (Homo sapiens), O14727; active = inhibition of at least 40% at 20 µM
#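 Material: cell-free apoptosome with Apaf-1, procaspase-3 and caspase-9; Buffer or medium: Hepes pH 7.5 with detergent and BSA; Reagent: cytochrome c trigger plus (Z-DEVD)2-Rh110 caspase-3 substrate; Times: compound with Apaf-1, dATP, procaspase-3 30 min, then 50 min reaction, room temperature; Technique: Rh110 fluorescence intensity.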
# Numbers stand for hits; n = inactive; x = no result shown. An excerpt weighted towards active compounds, which were near 3.5% of everything screened.
SMILES,pPAFAH FP inh,PREPL inhibitor,PAFAH2 inh,PAFAH1B2 FP inh,PAFAH1B3 inh,Apaf1 inhib
O=C(O)c1cc(-c2ccc(Cl)c(Cl)c2)n(-c2ccccc2)n1,n,n,n,29,n,n
O=C(COC(=O)CNC(=O)c1ccccc1F)Nc1cccc(S(=O)(=O)N2CCCCCC2)c1,n,n,n,n,n,n
Cc1ccccc1C1=C/C(=C(\SS/C(C(=O)c2ccc(OCC(=O)O)c(Cl)c2Cl)=C2\C=C(c3ccccc3C)SS2)C(=O)c2ccc(OCC(=O)O)c(Cl)c2Cl)SS1,x,x,33.6,25.5,n,x
CCOc1ccc(/C(O)=C2/C(=O)C(=O)N(c3ncccn3)C2c2ccccc2)cc1 (centres undefined),n,n,n,n,n,n
O=C(Cc1cccc(C(F)(F)F)c1)NCc1ccc(Cl)cc1,n,n,n,n,n,n
CC(C)N(Cc1cnn(C)c1)Cc1nc(-c2ccc(Cl)cc2)no1,n,n,n,n,n,n
CC(Oc1ccccc1)C(=O)NC1=NCCS1 (centres undefined),n,n,n,n,n,n
CCOC(=O)C1CCCN(C(=O)Cn2nc(C)n3nc(-c4ccccc4)cc3c2=O)C1 (centres undefined),n,n,n,n,n,n
CC(OC(=O)C1CCC1)C(=O)Nc1cc(Cl)cc(Cl)c1 (centres undefined),n,n,n,n,n,n
Cc1cccc(C(=O)Nc2sc(-c3ccccc3)cc2C(=O)O)c1,34.4,n,n,32.5,n,n
Cc1ccc(SC2=C(N(C)C)C(=O)c3ccccc3C2=O)cc1,x,x,n,25,34,x
N#C/C(=C(/O)c1cccs1)c1nc2ccccc2[nH]1,n,77,n,n,n,n
CC(C)(C)c1csc(N/N=C/c2ccc(O)cc2)n1,n,n,n,n,n,n
COc1cc(/C=C2/C(=O)N(c3ccc(C)c(C)c3)N=C2C)cc([N+](=O)[O-])c1O,n,n,n,n,n,n
CC1=NN(c2ccccc2)C(=O)C1C=Nc1ccc(N(C)C)cc1 (centres undefined),34.1,n,x,x,x,n
Cc1ccc(NS(=O)(=O)c2ccc3[nH]c(=O)sc3c2)cc1,29.4,n,n,n,n,n
Cc1nnc(N/N=C/c2ccco2)n1N,n,n,n,n,n,n
CCc1nc2ccccc2c(=O)n1/N=C/c1ccc(OC)cc1,n,n,n,n,n,n
COc1ccc(C(=O)NCCS(=O)(=O)N2CCCC2)cc1,n,n,n,n,n,n
CN(C)C=NC(=O)c1[nH]c2ccc(Cl)cc2c1-c1ccccc1,28.7,n,n,n,n,n
CC(=O)N(CCC1(c2ccc(C)cc2)CCOC(C(C)C)C1)Cc1ccco1 (centres undefined),n,n,n,n,n,n
O=C(O)c1cccc2cccc(-c3c4ccc(=O)c(O)c-4oc4c(O)c(O)ccc34)c12,x,x,69,62,66,x
O=S(=O)(O)c1ccc(O)c2cc(Nc3ccccc3)ccc12,x,x,89.2,57.6,76.2,x
CSc1ncccc1C(=O)N1CCN(S(=O)(=O)c2ccc(F)cc2)CC1,n,n,n,n,n,n
CC(C)CNC(=O)CSc1ccc(Cl)cc1,n,n,n,25.8,n,n
SMILES,pPAFAH FP inh,PREPL inhibitor,PAFAH2 inh,PAFAH1B2 FP inh,PAFAH1B3 inh,Apaf1 inhib
CCOc1cc(CNc2ccc(N(C)C)cc2)cc(Br)c1OCC(=O)NC(C)(C)C,34.3,n,n,n,n,44.1
CCOc1ccc(OCCCC(=O)N2CCN(S(=O)(=O)c3ccccc3C#N)CC2)cc1,n,n,n,n,n,n
CCN(C(=O)C(=O)c1c[nH]c2ccccc12)c1ccccc1,n,n,n,n,n,n
CCc1noc(C)c1C(=O)N1CCN(S(=O)(=O)c2ccc(C(C)=O)cc2)CC1,n,n,n,n,n,n
CNC(=O)c1ccc(NC(=O)C2CCN(c3ncnc4sc(C)c(C)c34)CC2)cc1,n,n,n,n,n,n
Cc1ccccc1NS(=O)(=O)c1ccc(NC(=O)c2ccco2)cc1,29.3,n,n,n,n,n
COc1c(O)cc(O)c2c(=O)cc(-c3ccccc3)oc12,n,n,n,n,n,n
O=C(OC1CCOC1=O)c1cccc(S(=O)(=O)Nc2cccc(Cl)c2)c1 (centres undefined),27.1,n,n,n,n,n
Cc1ccc(CSCc2ccc(C(=O)O)o2)cc1,n,n,n,29.4,n,n
CC1CCc2sc(C(=O)OCC(=O)NC(N)=O)cc2C1 (centres undefined),n,n,n,n,n,n
COc1ccccc1N1C(=O)c2ccccc2NC1c1ccncc1 (centres undefined),n,n,n,n,n,n
COc1cc(/C=C2\SC(=S)N(CC(=O)O)C2=O)ccc1OS(=O)(=O)c1ccc(C)cc1,n,n,n,35,n,n
O=C(COC(=O)CCNS(=O)(=O)c1ccccc1)NC(=O)Cc1ccccc1,30,n,n,n,n,n
C=CCn1c(SCC(=O)c2ccc(O)c(O)c2)nnc1-c1ccccc1OC,27.1,n,n,n,n,n
CCCCC(CC)CNS(=O)(=O)c1ccc2c(c1)CCN2C(=O)CCC(=O)O (centres undefined),31.6,n,n,n,n,n
Cc1ccc(SCC(=O)N=C2NC(=O)CS2)cc1,n,n,n,26.1,n,n
O=S(=O)(c1ccc(Cl)cc1)N1CCN(c2ccc(N3CCOCC3)nn2)CC1,n,n,n,26.4,n,n
CC(=O)c1cccc(NC(=O)COC(=O)CCNS(=O)(=O)c2ccccc2)c1,29,n,n,n,n,n
O=C(Nc1ccc2c(c1)OCO2)c1noc2c1CCCC2,n,n,n,n,n,n
CCN(CC)c1cccc(OC2=NS(=O)(=O)c3ccccc32)c1,25,n,n,n,n,n
COc1cc(/C=N/NC(=O)COc2c(C)cc([N+](=O)[O-])cc2C)ccc1OC(=O)c1ccccc1,n,70.5,n,n,n,n
